Here are results for two compounds from ChEMBL document CHEMBL5149984, “Discovery of HN37 as a Potent and Chemically Stable Antiepileptic Drug Candidate” (J Med Chem, 2021).

The nature of data set [1]: Cmax in Kunming mouse brain at 5 mg/kg, po measured upto 24 hrs by LC-MS/MS method. Set-up: dose 5 mg/kg, time < 24 hrs, route po. Format: ADME, organism-based. In a few lines: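 KM male mice (18−24 g), fasted 12 h before and 2 h after dosing. HN37 given orally at 5 mg/kg in 5% DMSO/5% Tween 80/90% saline, or iv at 2 mg/kg after dilution in saline with 1% Tween 80; n = 3 per time point. Blood sampled 0.25–24 h (from 0.083 h after iv); whole brain taken after oral dosing. Plasma and brain extracted with acetonitrile, quantified by LC−MS/MS; AUC0−t by trapezoidal method.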

Data set [2] can be described thus: Half life in Kunming mouse brain at 5 mg/kg, po measured upto 24 hrs by LC-MS/MS method. The data set is classed as ADME, organism-based. In a few lines: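 Male KM mice (18−24 g) fasted 12 h before and 2 h after dosing, given 5 mg/kg orally in 5% DMSO/5% Tween 80/90% normal saline (n = 3 per time point). Aortic blood taken at 0.25–24 h and whole brain collected. Acetonitrile extraction with internal standard, then LC−MS/MS. Bioavailability calculated against the 2 mg/kg i.v. arm.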

Data set [3] is described as follows: AUC(0 to t) in Sprague-Dawley rat brain at 6 mg/kg, po measured upto 24 hrs by LC-MS/MS method. Format: ADME, organism-based. On the set-up: dose 6 mg/kg, time < 24 hrs, route po. In outline:
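Separate experiment in male SD rats given 6 mg/kg orally; blood and brain concentrations measured concurrently. Samples extracted with acetonitrile (brain homogenized in 10 volumes acetonitrile and sonicated) and analysed by LC−MS/MS; AUC0−t by trapezoidal method.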

A short description of data set [4]: Half life in Sprague-Dawley rat at 6 mg/kg, po measured upto 24 hrs by LC-MS/MS method. The data set is classed as ADME, organism-based. As to conditions: in vivo. In a few lines: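 Male SD rats (180−220 g) given single oral doses of 2, 6 and 20 mg/kg; handled as in the mouse PK study (fasted 12 h before and 2 h after dosing, 5% DMSO/5% Tween 80/90% saline formulation). In a separate 6 mg/kg p.o. set, blood and brain were sampled together. Plasma and brain levels by LC−MS/MS.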

A short description of data set [5]: Metabolic stability in monkey liver microsomes assessed as intrinsic clearance. Format: ADME, Macaca mulatta, Microsome. As to conditions: rhesus monkey, read-out: CLH. (Liver microsomes are vesicles of endoplasmic reticulum, rich in cytochrome P450 enzymes.)
Data set [6] in a line: Metabolic stability in rat liver microsomes assessed as intrinsic clearance. The data set is classed as ADME, Microsome. As to conditions: read-out: CLH.
Data set [7] is described as follows: Metabolic stability in mouse liver microsomes assessed as intrinsic clearance. The data set is classed as ADME, Microsome. The settings on record: read-out: CLH.
The target of a further data set is Cytochrome P450 2D6 (Homo sapiens, UniProt P10635). In words: Time dependent inhibition of human liver microsome CYP2D6 preincubated for 0.5 hrs in presence or absence of NADPH followed by substrate addition by LC-MS/MS method. Format: ADME, microsomes. In outline: (§1)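 Human liver microsomes preincubated 0.5 h with 0.10–50 μM test compound, with or without NADPH, then CYP-specific probe substrate added and incubation continued. Metabolite measured by LC-MS/MS; % activity remaining relative to no-compound control; IC50 fitted by Probit model. For CYP3A4, midazolam 1′-hydroxylation and testosterone 6β-hydroxylation were read separately.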
Chain of Cytochrome P450 2D6 (P10635 whole entry): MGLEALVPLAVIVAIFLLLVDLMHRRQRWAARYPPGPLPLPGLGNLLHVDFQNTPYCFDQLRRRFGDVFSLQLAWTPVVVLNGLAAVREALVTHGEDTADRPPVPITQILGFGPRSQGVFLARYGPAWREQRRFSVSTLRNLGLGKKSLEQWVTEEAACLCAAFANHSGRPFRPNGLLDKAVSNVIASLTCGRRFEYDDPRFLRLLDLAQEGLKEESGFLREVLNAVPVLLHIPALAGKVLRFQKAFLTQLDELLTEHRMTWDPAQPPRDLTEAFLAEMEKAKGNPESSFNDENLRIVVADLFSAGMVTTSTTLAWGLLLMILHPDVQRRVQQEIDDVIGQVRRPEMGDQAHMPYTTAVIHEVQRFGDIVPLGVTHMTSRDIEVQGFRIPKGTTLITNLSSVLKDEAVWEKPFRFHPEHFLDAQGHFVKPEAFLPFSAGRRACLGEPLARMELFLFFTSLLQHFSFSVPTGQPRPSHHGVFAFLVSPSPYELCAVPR

Another data set addresses Cytochrome P450 3A4 (Homo sapiens, UniProt P08684). In words: Time dependent inhibition of human liver microsome CYP3A4 preincubated for 0.5 hrs in presence or absence of NADPH followed by testosterone addition by LC-MS/MS method. Format: ADME, microsomes. In a few lines:
as §1

For a further data set, the target named is Cytochrome P450 2C8 (Homo sapiens, UniProt P10632). As to the kind of experiment: Time dependent inhibition of human liver microsome CYP2C8 preincubated for 0.5 hrs in absence of NADPH followed by substrate addition by LC-MS/MS method. The data set is classed as ADME, microsomes. In a few lines: as §1
Chain of Cytochrome P450 2C8 (P10632 whole entry): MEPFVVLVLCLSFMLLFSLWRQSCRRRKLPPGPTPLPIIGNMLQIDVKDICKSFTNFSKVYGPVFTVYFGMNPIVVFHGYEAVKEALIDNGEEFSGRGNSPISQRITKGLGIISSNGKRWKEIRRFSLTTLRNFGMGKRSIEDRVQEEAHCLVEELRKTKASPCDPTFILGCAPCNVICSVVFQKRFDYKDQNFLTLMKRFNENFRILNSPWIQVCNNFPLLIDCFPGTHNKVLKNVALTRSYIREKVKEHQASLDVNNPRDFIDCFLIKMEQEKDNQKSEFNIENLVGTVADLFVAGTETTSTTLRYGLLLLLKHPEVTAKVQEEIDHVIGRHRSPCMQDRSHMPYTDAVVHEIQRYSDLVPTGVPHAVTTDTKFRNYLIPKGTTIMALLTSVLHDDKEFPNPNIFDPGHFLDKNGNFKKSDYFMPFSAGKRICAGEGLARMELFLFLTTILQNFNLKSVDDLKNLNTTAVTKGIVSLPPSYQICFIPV
Data set [8] deals with Potassium voltage-gated channel subfamily KQT member 5 (Homo sapiens) (UniProt Q9NR82). As to the kind of experiment: Agonist activity at human KCNQ5 channel expressed in CHO cells assessed as amplitude change of outward current at 0.1 uM by patch clamp method. Format: cell-based. The settings on record: filed as agonist. In a few lines:
(§2)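 Whole-cell patch clamp at room temperature on CHO cells (DMEM/F12, 10% FBS) transiently co-transfected with EGFP and hKCNQ1, rKCNQ2, rKCNQ3 A278T, hKCNQ4 or hKCNQ5; KCNQ2/3 at 1:1 cDNA ratio. Pipette solution 145 mM KCl, 5 mM MgATP, pH 7.3; bath 140 mM NaCl, 5 mM KCl, pH 7.4, under perfusion. V1/2 from Boltzmann fits; I/I0 is current amplitude with versus without compound; n = 4−6.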
(The patch-clamp technique gives a direct electrical read-out from membranes.)

The target in data set [9] is Potassium voltage-gated channel subfamily KQT member 2 (Rattus norvegicus) (UniProt O88943). In words: Potency index, ratio of retigabine EC50 to test compound EC50 for agonist activity at rat KCNQ2 channel expressed in CHO cells by patch clamp method. The data set is classed as cell-based.
Chain of Potassium voltage-gated channel subfamily KQT member 2 (Rattus norvegicus) (O88943 whole entry): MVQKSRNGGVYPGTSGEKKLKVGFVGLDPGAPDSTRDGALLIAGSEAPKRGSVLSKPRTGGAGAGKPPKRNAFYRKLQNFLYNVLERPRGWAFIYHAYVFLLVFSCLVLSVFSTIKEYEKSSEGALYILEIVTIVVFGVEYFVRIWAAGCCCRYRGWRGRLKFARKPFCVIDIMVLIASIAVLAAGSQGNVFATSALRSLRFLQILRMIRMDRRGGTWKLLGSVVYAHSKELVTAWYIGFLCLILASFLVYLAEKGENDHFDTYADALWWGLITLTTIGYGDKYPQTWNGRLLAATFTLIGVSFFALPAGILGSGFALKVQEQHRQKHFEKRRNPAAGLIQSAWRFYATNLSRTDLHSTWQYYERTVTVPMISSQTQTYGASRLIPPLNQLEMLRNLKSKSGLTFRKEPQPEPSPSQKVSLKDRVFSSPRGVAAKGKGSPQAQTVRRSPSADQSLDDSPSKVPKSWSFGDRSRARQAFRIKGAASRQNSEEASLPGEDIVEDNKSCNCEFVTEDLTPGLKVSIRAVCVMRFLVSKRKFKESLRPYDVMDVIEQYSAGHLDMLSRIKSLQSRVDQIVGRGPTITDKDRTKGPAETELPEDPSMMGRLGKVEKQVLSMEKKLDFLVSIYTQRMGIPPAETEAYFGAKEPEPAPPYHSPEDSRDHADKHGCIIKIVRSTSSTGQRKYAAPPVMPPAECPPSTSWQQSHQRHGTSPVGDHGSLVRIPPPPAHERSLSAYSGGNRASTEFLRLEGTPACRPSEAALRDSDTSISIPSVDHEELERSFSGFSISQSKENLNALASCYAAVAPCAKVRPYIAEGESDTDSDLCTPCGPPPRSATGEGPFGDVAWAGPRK
A short description of data set [10]: Ratio of TC50 for Kunming mouse to EC50 for anticonvulsant activity in Kunming mouse. Format: toxicity. In outline:
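Male KM mice dosed orally in 0.5% CMC-Na and killed straight after the 1 h MES or rotarod test. Brain and plasma levels measured by LC−MS/MS. EC50 and TC50 fitted by nonlinear regression of protection or motor impairment against mean brain concentration; ratio = TC50,brain/EC50,brain.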

Data set [11] has as its target Potassium voltage-gated channel subfamily KQT member 2/member 3 (Rattus norvegicus) (UniProt O88943+O88944). In words: Agonist activity at rat KCNQ2/3 channel expressed in CHO cells assessed as amplitude change of outward current at 10 uM by patch clamp method. Format: cell-based. As to conditions: filed as agonist. In a few lines:
as §2

In a further data set the test system is Mus musculus. In words: Anticonvulsant activity in pentylenetetrazol induced Kunming mouse model of seizure at 30 mg/kg, po after 1 hr. Format: functional. In a few lines: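 sc-PTZ test in male KM mice. Compound suspended in 0.5% CMC-Na and given orally 1 h before PTZ (freshly dissolved in normal saline, 100 mg/kg). Protection against clonic seizures scored; ED50 by nonlinear regression.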

Data set [12] in a line: Neurotoxicity in Kunming mouse assessed as motor impairment rate at 300 mg/kg, po after 1 hr by rotarod test. The data set is classed as toxicity, organism-based. The settings on record: in vivo. In a few lines: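 Male KM mice dosed intragastrically with compound freshly suspended in 0.5% CMC-Na. Rotarod performance scored 1 h after dosing as the fraction of animals showing motor impairment. Fisher's exact test versus vehicle; TD50 from nonlinear dose−response fit.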

Chain of Potassium voltage-gated channel subfamily KQT member 5 (Homo sapiens) (Q9NR82 whole entry, the tested form may be a part): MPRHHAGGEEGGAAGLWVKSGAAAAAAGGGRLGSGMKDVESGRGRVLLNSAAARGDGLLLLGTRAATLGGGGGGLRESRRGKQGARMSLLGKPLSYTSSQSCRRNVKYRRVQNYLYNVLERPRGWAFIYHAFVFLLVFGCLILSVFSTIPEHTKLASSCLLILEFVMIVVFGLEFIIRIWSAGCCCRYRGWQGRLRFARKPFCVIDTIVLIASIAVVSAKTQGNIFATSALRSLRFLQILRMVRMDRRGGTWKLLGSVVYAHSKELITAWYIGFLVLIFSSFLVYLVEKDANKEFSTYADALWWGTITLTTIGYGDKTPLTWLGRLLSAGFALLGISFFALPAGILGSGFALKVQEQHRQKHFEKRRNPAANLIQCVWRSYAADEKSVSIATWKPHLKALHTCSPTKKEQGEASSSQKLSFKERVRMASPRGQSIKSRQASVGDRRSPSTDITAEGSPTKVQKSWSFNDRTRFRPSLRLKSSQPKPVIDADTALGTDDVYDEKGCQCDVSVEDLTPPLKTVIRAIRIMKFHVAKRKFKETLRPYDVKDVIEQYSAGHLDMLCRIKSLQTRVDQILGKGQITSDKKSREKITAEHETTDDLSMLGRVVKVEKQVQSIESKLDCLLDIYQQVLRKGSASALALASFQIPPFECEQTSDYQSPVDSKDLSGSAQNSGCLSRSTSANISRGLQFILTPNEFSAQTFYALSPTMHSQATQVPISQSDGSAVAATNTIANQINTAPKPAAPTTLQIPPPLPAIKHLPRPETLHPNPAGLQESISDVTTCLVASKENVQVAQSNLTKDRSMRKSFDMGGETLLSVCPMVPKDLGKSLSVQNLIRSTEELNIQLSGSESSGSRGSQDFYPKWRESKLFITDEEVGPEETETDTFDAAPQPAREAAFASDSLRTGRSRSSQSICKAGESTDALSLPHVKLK
Chain of Cytochrome P450 3A4 (P08684 whole entry): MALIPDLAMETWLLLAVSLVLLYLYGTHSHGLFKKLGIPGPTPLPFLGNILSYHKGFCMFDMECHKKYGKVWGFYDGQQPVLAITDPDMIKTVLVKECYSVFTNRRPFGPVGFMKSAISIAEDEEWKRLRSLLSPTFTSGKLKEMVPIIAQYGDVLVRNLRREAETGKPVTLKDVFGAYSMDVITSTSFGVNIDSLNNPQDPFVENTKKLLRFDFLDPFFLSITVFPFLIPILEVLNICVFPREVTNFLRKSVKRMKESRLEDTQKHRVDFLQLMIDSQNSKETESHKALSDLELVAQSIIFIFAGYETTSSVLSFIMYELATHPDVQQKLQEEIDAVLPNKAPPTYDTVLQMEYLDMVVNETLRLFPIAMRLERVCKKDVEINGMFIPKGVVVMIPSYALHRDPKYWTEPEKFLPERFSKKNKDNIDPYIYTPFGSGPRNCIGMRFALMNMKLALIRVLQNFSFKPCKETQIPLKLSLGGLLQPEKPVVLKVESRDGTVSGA

The compound `C#CCN(Cc1ccc(F)cc1)c1cc(C)c(NC(=O)OC)c(C)c1` registered a Cmax in data set [1] of 263 ng/mL. Besides, the half-life is 1.95 h in [2] and 2.36 h in [4]. Further, the AUC(0-t) at 24 h in data set [3] came to 1520 ng·h/mL. The CLint scaled in data set [5] was 112 mL/min/kg; in data set [6], 105 mL/min/kg; in data set [7], 438 mL/min/kg. The values for the IC50 against Cytochrome P450 2D6, on Cytochrome P450 3A4 and against Cytochrome P450 2C8 were greater than 50 µM, greater than 50 µM and 225 µM, respectively. In addition, in data set [8], the Activity came to 3.14. Moreover, in data set [9], the Ratio EC50 is 55. In addition, the selectivity ratio in data set [10] was 49.6.

As to `CCOC(=O)Nc1ccc(NCc2ccc(F)cc2)cc1N` [EZOGABINE], the figures for the Activity (in data set [11]; with Mus musculus; in data set [12]) were 1.97, 50% and 100%, respectively.

One may read the Cmax as the peak of the concentration-time curve. By half-life is commonly meant how long it takes for the measured level to halve. The AUC(0-t) is exposure summed from dosing to a finite time, without extrapolation to infinity. The term IC50 denotes the concentration that gives 50% inhibition.
